One data set concerns the target Plasmepsin V (Plasmodium falciparum (isolate 3D7), UniProt Q8I6Z5). As to the kind of experiment: (§1) Inhibition of Plasmodium falciparum […] plasmepsin-5 using DABCYL-GNKRTLAQKQG-EDANS as substrate measured every 15 mins of 75 mins by fluorescence assay.
The subject of data set [1] is Plasmodium falciparum. As to the kind of experiment: Antimalarial activity against chloroquine-sensitive Plasmodium falciparum 3D7 infected in […] after 72 hrs by SYBR Green I-based fluorescence method. In kind it is functional, organism-based. Particulars: for pIC50: 3D7, 72 h.
Data set [2] has as its system Plasmodium falciparum. As to the kind of experiment: Antimalarial activity against Plasmodium falciparum. In kind it is functional, organism-based.
The nature of data set [3]: Plasma concentration in Plasmodium chabaudi ASS infected NIH mouse at 100 mg/kg, po qd measured 6 hrs after post last dose on day 3. In kind it is ADME, organism-based. On the set-up: dose 100 mg/kg, route oral. In a few lines:
(§2)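 P. chabaudi-infected mice were dosed orally once daily for four days, starting four hours post-infection. Plasma compound levels were measured at 1, 6 and 24 h after the last dose on Day 3.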

Data set [4] in a line: Plasma concentration in Plasmodium chabaudi ASS infected NIH mouse at 100 mg/kg, po qd measured 24 hrs after post last dose on day 3. Further details: dose 100 mg/kg, route oral. In kind it is ADME, organism-based. In a few lines:
as §2

Data set [5] in a line: Plasma concentration in Plasmodium chabaudi ASS infected NIH mouse at 100 mg/kg, po qd measured 1 hr after post last dose on day 3. The data set is classed as ADME, organism-based. On the set-up: dose 100 mg/kg, route oral. In short, it runs like this: as §2
Data set [6] deals with Plasmodium chabaudi. As to the kind of experiment: Antimalarial activity against Plasmodium chabaudi ASS infected in NIH mouse assessed as inhibition of parasitemia at 100 mg/kg, po qd for 4 days. In kind it is functional. Particulars: 96 h. In a few lines:
(§3)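 Mice infected with P. chabaudi were given oral doses once daily for four days, starting four hours after infection. Parasitemia was read on Day 4 postinoculation and expressed as percent inhibition of parasitemia.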

In a further data set the target is Cytochrome P450 3A4 (Homo sapiens, UniProt P08684). As to the kind of experiment: Inhibition of human recombinant CYP3A4 after 30 mins. In kind it is ADME. Particulars: recombinant enzyme, 0.5 h.
Chain of Cytochrome P450 3A4 (P08684 whole entry): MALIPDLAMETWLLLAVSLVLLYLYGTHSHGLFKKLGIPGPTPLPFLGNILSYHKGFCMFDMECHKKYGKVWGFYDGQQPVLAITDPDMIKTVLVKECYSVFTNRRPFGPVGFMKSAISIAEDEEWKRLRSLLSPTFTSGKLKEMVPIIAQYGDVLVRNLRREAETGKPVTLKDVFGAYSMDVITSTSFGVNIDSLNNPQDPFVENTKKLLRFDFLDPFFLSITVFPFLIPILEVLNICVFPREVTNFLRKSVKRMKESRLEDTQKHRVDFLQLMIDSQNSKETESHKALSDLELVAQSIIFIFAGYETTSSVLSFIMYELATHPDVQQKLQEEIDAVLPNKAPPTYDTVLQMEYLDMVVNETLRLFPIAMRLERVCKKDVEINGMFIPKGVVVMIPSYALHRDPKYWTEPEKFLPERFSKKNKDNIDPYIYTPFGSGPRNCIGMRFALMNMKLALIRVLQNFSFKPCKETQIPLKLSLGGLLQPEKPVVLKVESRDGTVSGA
The next data set deals with Cytochrome P450 2C19 (Homo sapiens, UniProt P33261). As to the kind of experiment: Inhibition of human recombinant CYP2C19 after 30 mins. The data set is classed as ADME. Particulars: recombinant enzyme, 0.5 h.
Chain of Cytochrome P450 2C19 (P33261 whole entry): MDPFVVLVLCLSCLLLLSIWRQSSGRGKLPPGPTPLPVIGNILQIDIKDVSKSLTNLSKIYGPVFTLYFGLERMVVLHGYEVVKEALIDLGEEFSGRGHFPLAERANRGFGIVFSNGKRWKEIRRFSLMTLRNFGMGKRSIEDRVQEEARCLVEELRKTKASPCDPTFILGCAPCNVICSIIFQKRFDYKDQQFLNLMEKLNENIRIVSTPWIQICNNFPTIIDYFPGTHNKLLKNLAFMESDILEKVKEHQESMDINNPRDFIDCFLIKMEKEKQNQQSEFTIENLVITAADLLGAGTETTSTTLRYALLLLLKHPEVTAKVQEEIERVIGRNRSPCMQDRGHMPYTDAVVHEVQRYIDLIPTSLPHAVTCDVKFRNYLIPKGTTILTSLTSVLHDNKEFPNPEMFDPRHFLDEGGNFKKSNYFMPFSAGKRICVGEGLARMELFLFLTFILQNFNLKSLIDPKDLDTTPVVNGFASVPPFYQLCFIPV
In another data set the target is Cytochrome P450 2D6 (Homo sapiens, UniProt P10635). As to the kind of experiment: Inhibition of human recombinant CYP2D6 after 30 mins. The data set is classed as ADME. Particulars: recombinant enzyme, 0.5 h.
Chain of Cytochrome P450 2D6 (P10635 whole entry): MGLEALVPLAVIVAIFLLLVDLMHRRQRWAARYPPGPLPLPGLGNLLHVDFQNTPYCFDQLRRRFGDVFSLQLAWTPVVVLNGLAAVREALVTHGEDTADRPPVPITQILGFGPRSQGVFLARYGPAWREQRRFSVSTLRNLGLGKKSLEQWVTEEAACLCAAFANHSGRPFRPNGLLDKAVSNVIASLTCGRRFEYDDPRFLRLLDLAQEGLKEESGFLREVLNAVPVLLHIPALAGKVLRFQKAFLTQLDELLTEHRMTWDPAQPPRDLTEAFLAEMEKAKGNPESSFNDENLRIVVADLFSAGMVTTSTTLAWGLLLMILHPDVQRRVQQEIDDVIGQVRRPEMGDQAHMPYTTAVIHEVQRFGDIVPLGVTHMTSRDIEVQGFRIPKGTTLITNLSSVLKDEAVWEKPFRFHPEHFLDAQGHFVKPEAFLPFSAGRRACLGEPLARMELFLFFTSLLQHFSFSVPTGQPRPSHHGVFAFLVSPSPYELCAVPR
The next data set has as its target Cytochrome P450 2C9 (Homo sapiens, UniProt P11712). As to the kind of experiment: Inhibition of human recombinant CYP2C9 after 30 mins. The data set is classed as ADME. Particulars: recombinant enzyme, 0.5 h.
A further data set concerns the target T1, Cytochrome P450 1A2 (Homo sapiens, UniProt P05177).
T1 sequence (P05177 whole entry): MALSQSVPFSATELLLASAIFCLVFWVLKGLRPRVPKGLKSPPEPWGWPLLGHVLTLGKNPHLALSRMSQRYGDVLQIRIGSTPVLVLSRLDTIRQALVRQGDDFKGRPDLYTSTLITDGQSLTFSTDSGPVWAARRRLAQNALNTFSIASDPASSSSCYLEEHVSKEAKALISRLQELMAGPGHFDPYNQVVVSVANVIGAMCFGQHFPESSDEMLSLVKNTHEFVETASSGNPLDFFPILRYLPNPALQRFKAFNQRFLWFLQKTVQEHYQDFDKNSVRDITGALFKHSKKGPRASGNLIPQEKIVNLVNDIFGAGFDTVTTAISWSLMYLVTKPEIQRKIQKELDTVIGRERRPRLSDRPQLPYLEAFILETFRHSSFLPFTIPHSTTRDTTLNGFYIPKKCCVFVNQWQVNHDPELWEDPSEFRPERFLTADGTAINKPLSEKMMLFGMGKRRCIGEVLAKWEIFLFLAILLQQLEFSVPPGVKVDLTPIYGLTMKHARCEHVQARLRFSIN
As to the kind of experiment: Inhibition of human recombinant CYP1A2 after 30 mins. The data set is classed as ADME. Particulars: recombinant enzyme, 0.5 h.

A further data set deals with HepG2. As to the kind of experiment: Cytotoxicity against human HepG2 cells after 72 hrs. The data set is classed as cell-based. Particulars: hepg2, 72 h.
For data set [7], the system named is Plasmodium falciparum. As to the kind of experiment: Antimalarial activity against chloroquine-sensitive Plasmodium falciparum 3D7 infected in […] after 48 hrs by SYBR Green I-based fluorescence method. The data set is classed as functional, organism-based.
The subject of data set [8] is Plasmodium falciparum. As to the kind of experiment: Antimalarial activity against chloroquine and pyrimethamine-resistant Plasmodium falciparum Dd2 infected in […] after 48 hrs by SYBR Green I-based fluorescence method. The data set is classed as functional.
Data set [9] concerns the target Plasmepsin II (Plasmodium falciparum) (UniProt P46925). As to the kind of experiment: Inhibition of Plasmodium falciparum plasmepsin-2 after 60 mins by fluorescence assay.
Data set [10] addresses Plasmepsin V (Plasmodium falciparum (isolate 3D7)) (UniProt Q8I6Z5). Described as §1.
Data set [11] in a line: Selectivity ratio of IC50 for human cathepsin E to IC50 for Plasmodium falciparum plasmepsin-2.
Data set [12] in a line: Selectivity ratio of IC50 for human cathepsin D to IC50 for Plasmodium falciparum plasmepsin-2.
The nature of data set [13]: Selectivity ratio of IC50 for human BACE1 to IC50 for Plasmodium falciparum plasmepsin-2.
Data set [14] is described as follows: Plasma concentration in Plasmodium chabaudi ASS infected NIH mouse at 110 mg/kg, po qd measured 30 mins after post last dose on day 3. In kind it is ADME, organism-based. On the set-up: dose 110 mg/kg, route oral.
The nature of data set [15]: Plasma concentration in Plasmodium chabaudi ASS infected NIH mouse at 110 mg/kg, po qd measured 24 hrs after post last dose on day 3. In kind it is ADME, organism-based. On the set-up: dose 110 mg/kg, route oral. In a few lines:
as §2

Data set [16] deals with Plasmodium chabaudi. As to the kind of experiment: Antimalarial activity against Plasmodium chabaudi ASS infected in NIH mouse assessed as inhibition of parasitemia at 110 mg/kg, po qd for 4 days. In kind it is functional. Particulars: 96 h. In a few lines:
as §3

For data set [17], the system named is Plasmodium chabaudi. As to the kind of experiment: Antimalarial activity against Plasmodium chabaudi ASS infected in NIH mouse assessed as inhibition of parasitemia at 4.5 mg/kg, po qd for 4 days. In kind it is functional. Particulars: 96 h. In a few lines:
as §3

Data set [18] deals with Plasmepsin IV (Plasmodium falciparum). As to the kind of experiment: Inhibition of Plasmodium falciparum plasmepsin-4 after 60 mins by fluorescence assay.
For data set [19], the system named is Plasmodium chabaudi. As to the kind of experiment: Antimalarial activity against Plasmodium chabaudi ASS infected in NIH mouse assessed as inhibition of parasitemia at 150 to 300 mg/kg, po qd for 4 days. In kind it is functional. Particulars: dose mg/kg 150-300.
Another data set deals with Mus musculus. As to the kind of experiment: Toxicity in Plasmodium chabaudi ASS infected NIH mouse assessed as survival at 10 to 300 mg/kg, po qd for 4 days. The data set is classed as organism-based. Further details: dose 10-300 mg/kg, route oral. Particulars: in vivo, 96 h.
Data set [20] deals with Liver microsome. As to the kind of experiment: Metabolic stability in human liver microsomes at 1 uM after 5 to 30 mins. In kind it is ADME.
The test system of data set [21] is Liver microsome. As to the kind of experiment: Metabolic stability in rat liver microsomes at 1 uM after 5 to 30 mins. In kind it is ADME.
A short description of data set [22]: Metabolic stability in mouse liver microsomes at 1 uM after 5 to 30 mins. The data set is classed as ADME, Microsome. (Microsomes from liver hold many membrane-bound enzymes, among them those of drug oxidation.)

pIC50: −log10 of the molar value. Activity calls are given as the source filed them. No cut-off for these calls is given here. Where only a bound is given, the exact number is not on record here.

The pIC50 is the negative decadic logarithm of the IC50, by convention in mol/L. Higher therefore signals a low IC50. For orientation: inhibition in vivo means the drop in the measured response relative to a control, in per cent.

Chain of Cytochrome P450 2C9 (P11712 whole entry): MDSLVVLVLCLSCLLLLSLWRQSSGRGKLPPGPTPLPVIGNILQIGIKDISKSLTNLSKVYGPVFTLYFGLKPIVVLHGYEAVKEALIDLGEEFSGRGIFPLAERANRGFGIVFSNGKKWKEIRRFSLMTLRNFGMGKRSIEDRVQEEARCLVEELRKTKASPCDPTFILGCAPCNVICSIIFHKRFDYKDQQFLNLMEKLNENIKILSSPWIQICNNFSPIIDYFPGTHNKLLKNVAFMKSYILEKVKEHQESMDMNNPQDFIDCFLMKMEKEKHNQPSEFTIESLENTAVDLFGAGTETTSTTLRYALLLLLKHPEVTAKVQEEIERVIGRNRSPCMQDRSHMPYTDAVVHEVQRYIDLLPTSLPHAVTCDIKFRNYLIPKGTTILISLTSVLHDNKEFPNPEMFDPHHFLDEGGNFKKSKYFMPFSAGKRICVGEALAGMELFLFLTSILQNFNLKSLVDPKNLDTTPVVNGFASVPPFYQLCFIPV
Chain of Plasmepsin V (Plasmodium falciparum (isolate 3D7)) (Q8I6Z5 whole entry, looked up): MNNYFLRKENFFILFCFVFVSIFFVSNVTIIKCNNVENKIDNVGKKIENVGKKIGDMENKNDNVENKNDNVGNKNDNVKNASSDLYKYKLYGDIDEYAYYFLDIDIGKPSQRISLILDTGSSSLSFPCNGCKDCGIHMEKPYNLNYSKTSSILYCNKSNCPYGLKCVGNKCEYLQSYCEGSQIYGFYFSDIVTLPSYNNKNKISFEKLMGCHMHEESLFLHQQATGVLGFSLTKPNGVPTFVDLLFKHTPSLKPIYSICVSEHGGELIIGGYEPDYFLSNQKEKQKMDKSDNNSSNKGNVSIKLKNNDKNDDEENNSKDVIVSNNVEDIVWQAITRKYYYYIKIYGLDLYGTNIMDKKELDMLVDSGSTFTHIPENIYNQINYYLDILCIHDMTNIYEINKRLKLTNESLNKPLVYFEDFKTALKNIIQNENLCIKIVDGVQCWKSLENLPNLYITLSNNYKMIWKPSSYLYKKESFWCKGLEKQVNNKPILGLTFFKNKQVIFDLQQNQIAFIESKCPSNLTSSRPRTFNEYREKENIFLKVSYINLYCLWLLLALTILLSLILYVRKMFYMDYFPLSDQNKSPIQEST
Chain of Plasmepsin II (Plasmodium falciparum) (P46925 125-453 limits assumed): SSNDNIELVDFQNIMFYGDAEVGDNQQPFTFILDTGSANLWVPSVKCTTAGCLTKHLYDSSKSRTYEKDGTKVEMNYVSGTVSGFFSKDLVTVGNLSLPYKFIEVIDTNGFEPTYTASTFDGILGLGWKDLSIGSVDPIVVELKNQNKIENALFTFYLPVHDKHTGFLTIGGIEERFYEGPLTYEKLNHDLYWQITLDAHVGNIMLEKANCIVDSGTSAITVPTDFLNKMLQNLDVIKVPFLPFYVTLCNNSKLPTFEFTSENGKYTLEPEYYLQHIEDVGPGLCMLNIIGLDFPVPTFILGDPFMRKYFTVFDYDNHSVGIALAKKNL
Chain of Plasmepsin V (Q8I6Z5 whole entry): as the sequence (Q8I6Z5 whole entry, looked up) above

Regarding `CCC(CN1C(=N)NC(c2ccccc2)(c2ccccc2)C1=O)c1ccccc1` (racemic), the pIC50 against Plasmepsin V was 6.01; in the data set on Plasmodium falciparum [1], 5.56; in the data set with Plasmodium falciparum [2], 6.85.

In the case of `COc1ccc(C2(c3ccc(OC)cc3)NC(=N)N(CC3CCCCC3)C2=O)cc1`, in [3], the concentration at 6 h came out at 2190 ng/mL. Also, the concentration at 24 h in data set [4] worked out at 7 ng/mL. In data set [5], this compound had a concentration at 1 h of 2520 ng/mL. Also, the inhibition in vivo at 100 mg/kg in the data set on Plasmodium chabaudi [6] worked out at 73%. Also, the “inhibition (INH)” value was “Active” at Cytochrome P450 3A4; “Not Active” at Cytochrome P450 2C19; “Not Active” on Cytochrome P450 2D6; “Not Active” on Cytochrome P450 2C9; “Not Active” on Cytochrome P450 1A2. Besides, the Activity entry with HepG2 is listed as “Toxic”. The inhibition result with Plasmodium falciparum [7] and with Plasmodium falciparum [8] was “Active” each time. The compound further gave a pIC50 in the data set with Plasmodium falciparum [1] of 6.42.

With `COc1ccc(C2(c3ccc(OC)cc3)NC(=S)N(C3CCCCC3)C2=O)cc1`, the inhibition entry (in the data set with Plasmodium falciparum [1]; in data set [9]) was “inactive” throughout.

Consider `COc1cccc(C2(c3cccc(OC)c3)NC(=N)N(C3CCCCC3)C2=O)c1`, for which the inhibition result in [10] was “inactive”. In the data set on Plasmodium falciparum [1], this compound had a pIC50 of 6.11.

With `Cc1cccc(C)c1OCC(=O)N[C@@H](Cc1ccccc1)[C@@H](O)C[C@H](Cc1ccccc1)NC(=O)[C@H](C(C)C)N1CCCNC1=O` [LOPINAVIR], on Plasmepsin V, the negative logarithm of the IC50 (pIC50) is less than 4.70.

The compound `COc1ccc(C2(c3ccc(OC)cc3)NC(=N)N(CC3CCOCC3)C2=O)cc1` registered a concentration at 6 h in data set [3] of 3030 ng/mL. For the same compound, the concentration at 24 h in data set [4] stood at 123 ng/mL. Besides, the concentration at 1 h in data set [5] was 10400 ng/mL. The inhibition in vivo at 100 mg/kg in the data set with Plasmodium chabaudi [6] is 41%. Further, the “inhibition (INH)” value on Cytochrome P450 3A4 is recorded as “Active”; at Cytochrome P450 2C19 it was “Not Active”; at Cytochrome P450 2D6 it was “Not Active”; at Cytochrome P450 2C9 it was “Not Active”; on Cytochrome P450 1A2, “Not Active”. Besides, the Activity result in the data set with HepG2 is given as “Toxic”. Further, the inhibition entry with Plasmodium falciparum [7] and in the data set on Plasmodium falciparum [8] was “Active” throughout. Besides, the pIC50 with Plasmodium falciparum [1] is 6.33.

Regarding `N=C1NC(c2ccccc2)(c2cccc(-c3cccnc3)c2)C(=O)N1C1CCCCC1` (racemic), the values for the Ratio IC50 in data set [11], in data set [12] and in data set [13] were 200, more than 1000 and more than 1000, respectively. For the same compound, in data set [10], the inhibition entry is “inactive”. Further, the negative-log IC50 (pIC50) with Plasmodium falciparum [1] was 6.12.

In the case of `COc1ccc(C2(c3ccc(OC)cc3)NC(=N)N(C3CCOCC3)C2=O)cc1`, in data set [14], the concentration at 0.5 h came to 4140 ng/mL. Also, the concentration at 24 h in [15] worked out at 29 ng/mL. For the same compound, the inhibition in vivo at 110 mg/kg in the data set with Plasmodium chabaudi [16] came to 63%. Moreover, the “inhibition (INH)” value is on record as “Active” at Cytochrome P450 3A4; “Not Active” at Cytochrome P450 2C19; “Not Active” on Cytochrome P450 2D6; “Not Active” at Cytochrome P450 2C9; “Not Active” at Cytochrome P450 1A2. In addition, the Activity result in the data set with HepG2 was “Toxic”. The inhibition entry with Plasmodium falciparum [7] and with Plasmodium falciparum [8] was “Active” each time. The pIC50 with Plasmodium falciparum [1] was 6.34.

With `CCN(CC)CCCC(C)Nc1ccnc2cc(Cl)ccc12` (stereo not given) [CHLOROQUINE], the inhibition in vivo at 4.5 mg/kg with Plasmodium chabaudi [17] amounted to 100%.

As for `COc1ccc(C2(c3ccc(OC)cc3)NC(=O)N(C3CCCCC3)C2=O)cc1`, the inhibition result (with Plasmodium falciparum [1]; in data set [9]; in data set [18]) was “inactive” throughout.

In turn, `COc1ccc(C2(c3ccc(OC)cc3)NC(=N)N(C3CC3)C2=O)cc1` had a pIC50 in the data set on Plasmodium falciparum [1] of 5.39.

`COc1ccc(C2(c3ccc(OC)cc3)NC(=N)N(C3CCCCC3)C2=O)cc1`: the “inhibition (INH)” value in the data set with Plasmodium chabaudi [19] is recorded as 100%; on Cytochrome P450 3A4, “Active”; at Cytochrome P450 2C19 it was “Not Active”; on Cytochrome P450 2D6, “Not Active”; on Cytochrome P450 2C9, “Not Active”; on Cytochrome P450 1A2, “Not Active”. In addition, the Activity result in the data set on Mus musculus is given as “Non-toxic”; with HepG2, “Toxic”. The inhibition in vivo at 100 mg/kg with Plasmodium chabaudi [6] amounted to 89%. Moreover, the Stability result (with Liver microsome [20]; in the data set on Liver microsome [21]; in data set [22]) was “Stable” in each case. In addition, the inhibition entry in the data set on Plasmodium falciparum [7] is “Active”. The pIC50 is 6.32 with Plasmodium falciparum [8] (Dd2, 48 h) and 6.33 in the data set with Plasmodium falciparum [1]. The Ratio IC50 in data set [11] is 300; in [12] it was more than 1000; in data set [13], more than 1000. Further, the inhibition entry in [10] is “inactive”.

The record behind these values is ChEMBL document CHEMBL3108756, “Evaluation of aminohydantoins as a novel class of antimalarial agents” (ACS Med Chem Lett, 2014).
